Published values from different studies.
Compare with care: the assays were run in different laboratories.
Target: Ephrin type-B receptor 4 (EPHB4, Homo sapiens, UniProt P54760)
One construct used (P54760 16-987): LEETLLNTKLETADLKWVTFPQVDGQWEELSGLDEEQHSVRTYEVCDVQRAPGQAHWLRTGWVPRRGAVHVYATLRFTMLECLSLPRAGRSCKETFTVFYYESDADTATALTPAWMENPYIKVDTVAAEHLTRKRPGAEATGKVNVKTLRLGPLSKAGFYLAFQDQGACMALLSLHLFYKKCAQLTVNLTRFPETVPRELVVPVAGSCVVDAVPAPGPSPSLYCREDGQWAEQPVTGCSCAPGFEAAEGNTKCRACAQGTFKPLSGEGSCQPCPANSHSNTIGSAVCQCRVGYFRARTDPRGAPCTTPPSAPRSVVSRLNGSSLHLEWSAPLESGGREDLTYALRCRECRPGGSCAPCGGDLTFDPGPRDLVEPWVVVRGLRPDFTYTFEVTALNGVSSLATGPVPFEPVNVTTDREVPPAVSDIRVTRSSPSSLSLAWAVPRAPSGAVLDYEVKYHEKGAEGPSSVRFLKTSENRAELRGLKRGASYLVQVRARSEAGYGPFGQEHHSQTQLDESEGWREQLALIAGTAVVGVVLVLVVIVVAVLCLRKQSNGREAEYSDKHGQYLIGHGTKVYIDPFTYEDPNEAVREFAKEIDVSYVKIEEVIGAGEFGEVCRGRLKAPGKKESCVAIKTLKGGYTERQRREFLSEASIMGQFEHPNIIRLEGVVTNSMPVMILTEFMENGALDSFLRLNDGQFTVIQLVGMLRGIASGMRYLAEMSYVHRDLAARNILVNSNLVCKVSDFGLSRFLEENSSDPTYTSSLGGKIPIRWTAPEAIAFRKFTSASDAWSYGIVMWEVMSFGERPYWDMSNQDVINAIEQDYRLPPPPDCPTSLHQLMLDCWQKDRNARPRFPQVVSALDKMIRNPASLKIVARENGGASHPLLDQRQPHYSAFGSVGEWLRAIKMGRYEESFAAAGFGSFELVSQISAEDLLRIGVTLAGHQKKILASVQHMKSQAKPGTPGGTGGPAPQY

Structure (SMILES) | test | conditions | remaining binding
CN(c1nccc(-c2cnn3ncccc23)n1)C1CC1 | binding | 1 µM | 100%
C[C@H](c1ccc(F)cc1)N(Cc1cccc(C(=O)O)c1)C(=O)c1cnc2ccccc2c1 | cell-free assay, competition with immobilised ligand | 1 µM | 100%
COc1cnc(Nc2cccc(S(N)(=O)=O)c2)nc1N1CCN(c2ccccc2)CC1 | binding, competition with immobilised ligand | 1 µM | 96%
FC(F)(F)Oc1cccc(-c2cnc3ccc(-c4ccncc4)nn23)c1 | cell-free assay, competition with immobilised ligand | 5 µM | 87%
O=c1nc(-c2ccccn2)sc2ccccc12 | cell-free assay, competition with immobilised ligand | 1 µM | 100%
O=C(c1ccc(Nc2nccc(-c3cc4ccccc4s3)n2)cc1)N1CCC(N2CCCC2)CC1 | binding, competition with immobilised ligand | 1 µM | 87%
O=C(Nc1c[nH]nc1C(=O)NC1CCNCC1)c1cc(F)cc(F)c1 | binding, competition with immobilised ligand | 1 µM | 100%
CC1CCCN1c1nccc(-c2cnn3ncccc23)n1 (stereo not drawn) | binding | 1 µM | 100%
COc1cnc(Nc2cccc(S(N)(=O)=O)c2)nc1N1CCN(c2ccccc2)C(=O)C1 | binding, competition with immobilised ligand | 1 µM | 100%
CN(C)C(=O)Cn1cc(-c2nc(C3(c4ccc(-c5cnc(N)nc5)cc4)CC3)no2)cn1 | cell-free assay, competition with immobilised ligand | 1 µM | 100%
CN(CCCC(F)(F)F)c1nccc(-c2cnn3ncccc23)n1 | binding | 1 µM | 93%
C[C@@H](c1ccc(-n2cnc3c(N)ncnc32)cc1)N1CCc2nn(C)c(Cc3ccccc3)c2C1=O | binding, competition with immobilised ligand | 0.1 µM | 95%
Cc1cnc(Nc2ccc(C(=O)N3CCC(N4CCCC4)CC3)cc2)nc1-c1cc2ccccc2s1 | binding, competition with immobilised ligand | 1 µM | 27%
Nc1ncc2c(n1)-c1c([nH]c3ccc(C#CC4CC4)cc13)CCCC2 | binding, competition with immobilised ligand | 1 µM | 100%
O=C(O)[C@@H]1[C@@H](Cn2nnc3ccccc3c2=O)CC[C@H]1C(=O)c1ccc(OCCC2CCOCC2)cc1 | cell-free assay, competition with immobilised ligand | 1 µM | 100%
CN(C)c1nccc(-c2cnn3ncccc23)n1 | binding | 1 µM | 100%
Cc1noc([C@H]2C[C@@H](c3ccc(C(F)(F)F)cc3)CN(C(=O)N3CCS(=O)(=O)C3)C2)n1 | cell-free assay, competition with immobilised ligand | 1 µM | 100%
Cc1cnn2ncc(-c3ccnc(N(C)C)n3)c2c1 | binding | 1 µM | 94%
CCC(=O)N[C@H]1CC[C@@H](C(=O)N(C)c2ccc(-c3nc4ccccc4o3)cc2)C1 | cell-free assay, competition with immobilised ligand | 1 µM | 73%
O=C(NCCCN1CCOCC1)c1ccc(Nc2nccc(-c3cc4ccccc4s3)n2)cc1 | binding, competition with immobilised ligand | 1 µM | 78%
C[C@@H]1CCN(c2nccc(-c3cnn4ncccc34)n2)C1 | binding | 1 µM | 100%
